T cruzi HTS: intracellular Trypanosoma cruzi inhibition. intracellular Trypanosoma cruzi in host cells, plate reader. actives 4.9% (n = 22,000). activity score (inhibition), % at 5.01 µM. AID 651903; in the data active means activity score above about 55%;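 further: parasites and compound incubated about four days before reading; 0% = median of neutral control wells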
A1 apoptosis 2: blocks A1, raising caspase activity | MEF A1-2A-BIM cells, caspase-Glo luminescence, 3 h; percent of clofoctol response, DMSO zero | 24,000 tested, under 10 active | AID 2465 | caspase activation, % (no concentration beside the values); in the data active means caspase activation above about 5.9%
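System: mouse embryonic fibroblasts co-expressing A1 and BIM (A1-2A-BIM), primed for A1 dependence; amount: 2500 cells/well; doses: 50 nL pinned compound; schedule: cells settled overnight, compound exposure 3 h at 37 °C, 5% CO2; detection: Caspase-Glo 3/7 luminescence, 1 h at room temperature; read-out: Caspase-3/7 activation, seen as rise in luminescence signal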
INS-1E rescue: preserves ATP levels in cytokine-treated INS-1E cells. INS-1E cytokine-induced death, ATP luminescence, 48 h; normalised: neutral wells 0, positive control 100. protection from cytokine-induced ATP loss, % at 10 µM. actives 0.1% (n = 20,000). AID 488910;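 active means mean replicate protection from cytokine-induced ATP loss at least 50% and at least 75% of replicates each reaching 50%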
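Test system: INS-1E rat cells | Quantity: 8000 cells per well | Medium: Phenol-red-free RPMI with 5% fetal bovine serum | Reagent: Cytokine cocktail of IFN-γ, TNF-α and IL-1β | Doses: One compound concentration, pin transfer | Timing: 48 h co-treatment, 10 min post-lysis read | Technique: Luminescent ATP assay (CellTiter-Glo)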
* = called active by the depositor; ? = inconclusive; · = no result given. This excerpt belongs to a sample that is enriched for hits.

SMILES | T cruzi HTS | A1 apoptosis 2 | INS-1E rescue
Cc1noc(C)c1S(=O)(=O)Nc1ccc2c(c1)CC(=O)N([C@@H](C)CO)C[C@H](C)[C@H](CN(C)Cc1ccc(Cl)c(Cl)c1)O2 | 54.6 | · | -25.4
Cc1noc(C)c1S(=O)(=O)Nc1ccc2c(c1)CC(=O)N([C@@H](C)CO)C[C@H](C)[C@@H](CN(C)Cc1ccc(-c3ccccc3)cc1)O2 | 66.2* | 0.1 | -3.5
C[C@@H]1CN([C@@H](C)CO)C(=O)c2cccc(NS(=O)(=O)c3ccccc3)c2O[C@@H]1CN(C)CC1CC1 | 57.4* | -0.3 | 9.5
Cc1noc(C)c1S(=O)(=O)Nc1ccc2c(c1)CC(=O)N([C@H](C)CO)C[C@H](C)[C@H](CN(C)Cc1ccc(Oc3ccccc3)cc1)O2 | · | 2.0 | -26.6
Cc1ccccc1/C=N/NC(=O)CCCCCC(=O)O | -16.8 | -0.9 | 6.5
C[C@H](CO)N1C[C@H](C)[C@H](CN(C)S(=O)(=O)c2ccc(F)cc2)OCCCC[C@H](C)Oc2ccc(NC(=O)C3CCCCC3)cc2C1=O | · | 0.1 | ·
C[C@@H]1CN([C@H](C)CO)C(=O)c2cccc(NS(=O)(=O)c3ccc(Cl)cc3)c2O[C@H]1CN(C)Cc1ccc(C(=O)Nc2ccccc2N)cc1 | 65.0* | 0.1 | 2.3
C[C@@H]1CN([C@@H](C)CO)C(=O)c2cccc(NC(=O)Nc3ccc(C(F)(F)F)cc3)c2O[C@H]1CN(C)CC1CC1 | 9.6 | -0.2 | -35.0
C[C@@H]1CN([C@H](C)CO)C(=O)c2cc(NS(=O)(=O)c3cccs3)ccc2O[C@@H](C)CCCCO[C@@H]1CN(C)S(=O)(=O)c1ccc(F)cc1 | · | 1.4 | ·
C[C@@H]1CN([C@H](C)CO)C(=O)c2cccc(NC(=O)NC3CCCCC3)c2O[C@H]1CN(C)Cc1ccc(Oc2ccccc2)cc1 | 61.0* | · | -38.0
C[C@H](CO)N1C[C@H](C)[C@H](CN(C)CC2CCCCC2)Oc2c(NC(=O)c3nc4ccccc4s3)cccc2C1=O | 65.8* | -0.5 | -31.5
[N-]=[N+]=NCC(=O)N1CCN(c2ccccc2)CC1 | · | 1.3 | ·
C[C@H](CO)N1C[C@H](C)[C@H](CN(C)C(=O)NC2CCCCC2)Oc2ncc(-c3ccc(F)cc3)cc2C1=O | -7.7 | · | ·
O=C(CCCCCC(=O)N/N=C/c1cccnc1Cl)NO | · | 1.5 | ·
COc1ccc(S(=O)(=O)N(C)C[C@H]2Oc3ccc(NS(=O)(=O)c4ccc(C)cc4)cc3CC(=O)N([C@H](C)CO)C[C@H]2C)cc1 | 64.4* | 0.8 | 6.6
C[C@@H]1CN([C@H](C)CO)C(=O)c2cccc(N(C)C)c2O[C@H]1CN(C)S(C)(=O)=O | -4.1 | -1.9 | 2.7
C[C@H]1CN([C@@H](C)CO)C(=O)Cc2cc(NC(=O)Nc3ccc(C(F)(F)F)cc3)ccc2O[C@@H]1CN(C)Cc1ccc2c(c1)OCO2 | 17.6 | · | -6.9
COc1ccc(S(=O)(=O)Nc2ccc3c(c2)CC(=O)N([C@H](C)CO)C[C@@H](C)[C@@H](CN(C)Cc2ccc(Cl)c(Cl)c2)O3)cc1 | 55.2* | -0.8 | -12.4
C[C@@H]1CN([C@@H](C)CO)C(=O)Cc2cc(NC(=O)Nc3ccccc3)ccc2O[C@H]1CN(C)Cc1ccc(Oc2ccccc2)cc1 | · | 0.6 | ·
C[C@@H]1CN([C@@H](C)CO)C(=O)Cc2cc(NC(=O)Nc3ccc4c(c3)OCO4)ccc2O[C@@H]1CN(C)Cc1ccc2c(c1)OCO2 | 24.9 | · | -9.2
Cc1ccc(S(=O)(=O)Nc2ccc3c(c2)C(=O)N([C@H](C)CO)C[C@@H](C)[C@H](CN(C)Cc2ccc(C(=O)O)cc2)O3)cc1 | -25.3 | · | 4.7
C[C@@H]1CCCCO[C@@H](CN(C)Cc2ccc(Cl)c(Cl)c2)[C@@H](C)CN([C@H](C)CO)C(=O)c2cc(NS(=O)(=O)c3ccccc3)ccc2O1 | 65.6* | · | -69.0
COc1ccc(S(=O)(=O)N(C)C[C@H]2Oc3ccc(NS(=O)(=O)c4cn(C)cn4)cc3CC(=O)N([C@@H](C)CO)C[C@@H]2C)cc1 | -7.2 | 0.7 | 12.5
C[C@@H]1CN([C@H](C)CO)C(=O)c2cccc(NC(=O)Nc3ccc(C(F)(F)F)cc3)c2O[C@@H]1CN(C)Cc1ccc2c(c1)OCO2 | ? | 0.7 | -26.7
C[C@H](CO)N1C[C@H](C)[C@H](CN(C)Cc2ccc(Cl)c(Cl)c2)Oc2ccc(NS(=O)(=O)c3ccc(F)cc3)cc2CC1=O | 57.2* | · | 0.0
SMILES | T cruzi HTS | A1 apoptosis 2 | INS-1E rescue
C[C@H](CO)N1C[C@H](C)[C@H](CN(C)C(=O)NC2CCCCC2)Oc2ncc(C#Cc3cccc(F)c3)cc2C1=O | 63.4* | · | ·
COc1ccc(C#Cc2cnc3c(c2)C(=O)N([C@H](C)CO)C[C@H](C)[C@H](CN(C)Cc2cccc(C(F)(F)F)c2)O3)cc1OC | 83.6* | -0.4 | ·
C[C@@H]1CN([C@H](C)CO)C(=O)Cc2cc(NC(=O)Cc3ccccc3)ccc2O[C@@H]1CN(C)Cc1ccc2c(c1)OCO2 | -11.9 | · | 0.7
C[C@H]1CN([C@@H](C)CO)C(=O)Cc2cc(NC(=O)Nc3ccccc3)ccc2O[C@@H]1CN(C)Cc1ccc(Oc2ccccc2)cc1 | 49.2 | · | -26.0
C[C@H]1CCCCO[C@H](CN(C)C)[C@@H](C)CN([C@@H](C)CO)C(=O)c2cc(NS(=O)(=O)c3ccccc3)ccc2O1 | · | -1.6 | ·
C[C@H]1CN([C@@H](C)CO)C(=O)Cc2cc(NC(=O)Nc3ccc4c(c3)OCO4)ccc2O[C@H]1CN(C)Cc1ccc(Cl)c(Cl)c1 | 63.3* | · | -6.4

Screening results: PubChem, Broad Institute
